In the library only some 1.8% were active in any assay of this set; here they are far more common.
PREPL inh – inhibits the human prolyl oligopeptidase-like enzyme. Q4J6C6. inhibition, % at 5.96 µM. 320,000 tested, 0.68% active. recombinant PREPL, fluorescence polarization activity-based probe; in the data active = inhibition above about 43%
SKN-1 block – blocks SKN-1 activity in C. elegans | C. elegans VP596 Pgst-4::GFP/RFP ratio, acrylamide-induced, 24 h | inhibition, % at 21.8 µM | 360,000 tested, 0.49% active;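 active = interference check ratio from 0.5 to 1.5 plus GFP to RFP signal ratio inhibition reaching or exceeding a fixed threshold, cut at about 30% in these data, passing the limit was not always enough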
eLon inh – inhibits E. coli Lon protease. AID 602123. P0A9M0. purified E. coli Lon protease, fluorescence polarization. inhibition, % at 7.94 µM. 360,000 tested, 0.42% active; in the data active = inhibition above about 13%, passing the limit was not always enough
Target sequence (P0A9M0 whole entry, looked up): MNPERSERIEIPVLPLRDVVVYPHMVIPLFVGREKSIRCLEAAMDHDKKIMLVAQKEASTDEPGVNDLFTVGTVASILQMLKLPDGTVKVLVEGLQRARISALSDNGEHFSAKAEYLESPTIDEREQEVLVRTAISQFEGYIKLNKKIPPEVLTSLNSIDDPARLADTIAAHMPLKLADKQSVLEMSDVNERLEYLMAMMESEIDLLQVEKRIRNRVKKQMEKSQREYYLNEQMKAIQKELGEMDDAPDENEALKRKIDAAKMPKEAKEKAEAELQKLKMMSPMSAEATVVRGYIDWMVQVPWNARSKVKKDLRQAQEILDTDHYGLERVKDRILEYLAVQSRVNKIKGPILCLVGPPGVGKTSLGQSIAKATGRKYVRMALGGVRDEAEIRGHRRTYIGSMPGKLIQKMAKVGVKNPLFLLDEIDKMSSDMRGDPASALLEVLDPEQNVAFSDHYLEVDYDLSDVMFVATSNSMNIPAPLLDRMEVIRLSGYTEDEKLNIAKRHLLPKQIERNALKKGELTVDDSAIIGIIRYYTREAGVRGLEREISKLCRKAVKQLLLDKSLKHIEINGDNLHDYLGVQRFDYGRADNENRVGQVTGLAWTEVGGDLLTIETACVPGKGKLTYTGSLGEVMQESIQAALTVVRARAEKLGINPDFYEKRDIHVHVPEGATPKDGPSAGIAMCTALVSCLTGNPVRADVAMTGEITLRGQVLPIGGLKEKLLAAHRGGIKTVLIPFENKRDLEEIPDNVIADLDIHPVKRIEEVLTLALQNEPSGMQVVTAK
hiPSC survival – hiPSC single-cell survival enhancement; ATPlite luminescence; 100% = ROCK inhibitor wells, 0% = DMSO; survival enhancement, % at 20 µM; 360,000 tested, 0.044% active; AID 602274; in the data active = survival enhancement above about 18%;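 also: cells exposed to compounds for 16 hours before the ATP read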
MT1-MMP act inh – blocks activation of human MT1-MMP; HT1080 RFP-PRO-GFP cells, GFP/RFP ratio fluorescence, overnight; percent of plate control window, DMSO zero; GFP/RFP ratio change, % at 20 µM; 360,000 tested, 0.061% active;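 active = GFP/RFP ratio change of at least 30% with cell ATP level not reduced by more than half and red fluorescence within 50% of control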
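Read-out: GFP/RFP fluorescence ratio; Test system: RFP-PRO-GFP reporter HT1080 cells; Compound dosing: single-point 20 µM compound, 1% DMSO; Times: overnight compound exposure at 37 °C.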
Tb MetRS inh – blocks T. brucei methionyl-tRNA synthetase activity. purified T. brucei MetRS, ATP depletion, Kinase-Glo luminescence. inhibition, % at 11.9 µM. 360,000 tested, 0.4% active;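 active = inhibition above a per-plate cutoff of the control wells' mean inhibition plus 3 SD, cut at about 5.5% in these data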
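Material – parasite MetRS enzyme · Medium – HEPES-MgCl2-KCl buffer plus DTT, spermine, BSA, pyrophosphatase · Reagent – ATP, methionine and E. coli bulk tRNA substrates · Times – 15 min enzyme-compound preincubation, 2 h reaction, 10 min detection, 25 °C · Measured by – luminescence of leftover ATP · Evaluation – percent inhibition relative to median high and low control wells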
TbMetRS confirm – Trypanosoma brucei MetRS inhibition confirmed; shares compounds with Tb MetRS inh; T. brucei MetRS enzyme, luminescence (ATP depletion); inhibition, % at 11.9 µM; 1,400 tested, 93% active; AID 624412; in the data active = inhibition above about 7%
Jurkat tox – counter-screen for T. brucei MetRS inhibitors: Jurkat cell cytotoxicity; Jurkat cells viability, ATP luminescence; shares compounds with Tb MetRS inh; 1,400 tested, 12% active; inhibition, % at 8.3 µM; in the data active = inhibition above about 15%
TbMetRS FP orth – inhibits T. brucei methionyl tRNA synthetase in orthogonal FP test | shares compounds with Tb MetRS inh | purified T. brucei MetRS, fluorescence polarization | inhibition, % at 11.9 µM | 1,400 tested, 44% active | AID 651607; in the data active = inhibition above about 17%
Each line names hits and unclear results; the compound was inactive in the other large screens (follow-up assays come after a bar, where shown).

CCOCCCn1c(SCC(=O)N2CCOCC2)nc2ccccc2c1=O	none
CCc1nc2ccc(C(=O)N3CCN(c4ccccc4)CC3)cn2c1N(C)CCC(C)C	none (no result: PREPL inh)
CCN1C(=O)[C@H]2[C@@H](c3ccc(C(F)(F)F)cc3)N[C@]3(CCCN(Cc4ccc(C(F)(F)F)cc4)C3=O)[C@H]2C1=O	none (no result: PREPL inh)
CCCCOc1cccc(OCC(=O)Nc2nc3ccccc3[nH]2)c1	Tb MetRS inh 36 | TbMetRS confirm 48 | Jurkat tox inactive | TbMetRS FP orth inactive
O=C(CCCOc1ccc(Cl)cc1Cl)N/N=C/c1ccccc1O	Tb MetRS inh 37.4 | TbMetRS confirm 80.4 | Jurkat tox 82.2 | TbMetRS FP orth 76.0
COc1cc(/C=C/C(=O)OCC(=O)NC2CCS(=O)(=O)C2)ccc1O (centres undefined)	none
CCCCc1nnc(NC(=O)C(C)Sc2nc(N)cc(=O)[nH]2)s1 (centres undefined)	none
CC1(C(=O)NS(=O)(=O)C2CC2)CCN(C(=O)c2cccc(Cl)c2)C1 (centres undefined)	none (no result: PREPL inh)
CN(C)c1ccc(-c2[nH][nH]c(=O)c2NC(=O)c2ccccn2)cc1	Tb MetRS inh 28 (no result: PREPL inh) | TbMetRS confirm inactive | Jurkat tox inactive | TbMetRS FP orth inactive
COc1ccc(/C=N/NC(=O)c2ccc(COc3ccccc3Cl)o2)c(OC)c1C	none
O=Cc1ccc(-c2ccc([N+](=O)[O-])cc2Cl)o1	Tb MetRS inh 6.5 (no result: PREPL inh) | TbMetRS confirm 12 | Jurkat tox inactive | TbMetRS FP orth inactive
CCOC(=O)c1cccc(NS(=O)(=O)c2c(C)[nH]c(C)c2C(=O)N2CCCC2)c1	none
CCCOc1cccc(OCC(=O)Nc2nc3ccccc3[nH]2)c1	Tb MetRS inh 29 | TbMetRS confirm 48 | Jurkat tox inactive | TbMetRS FP orth 20
O=S(=O)(Nc1cccc(C(F)(F)F)c1)c1cnc[nH]1	none
Cc1cc(=O)oc(C)c1C(=O)Nc1cccnc1Cl	none
COc1ccc(C(=O)c2[nH]c(N)c(C(=O)NCCc3c[nH]c4ccccc34)c2-c2c(F)cccc2Cl)cc1	none (no result: PREPL inh)
Cc1ccc2[nH]c3c(NCCCN4CCCC4=O)ncnc3c2c1	Tb MetRS inh 21 | TbMetRS confirm 36 | Jurkat tox inactive | TbMetRS FP orth 25
O=C(NCc1ccc(Cl)cc1)c1cc2c(s1)CS(=O)(=O)C2	none
CCNC(=S)N(Cc1cc2cc(C)ccc2[nH]c1=O)C1CCCC1	Tb MetRS inh 11 | TbMetRS confirm 22 | Jurkat tox inactive | TbMetRS FP orth inactive
COc1ccc(/C=C/C(=O)NCCCc2ccccc2)cc1	none
O=C(CSc1ccc(-c2nc3ccccc3[nH]2)cn1)Nc1ccc(S(=O)(=O)N2CCCC2)cc1	Tb MetRS inh 30 | TbMetRS confirm 33 | Jurkat tox inactive | TbMetRS FP orth 31
CCCCNC(=O)C1(C)CCN1C(=O)c1c(F)ccc(C)c1F (centres undefined)	none (no result: PREPL inh)
Cc1cccc(NC(=O)Cn2c(/C=C/c3ccccc3)nc3ccccc32)c1	Tb MetRS inh 10 | TbMetRS confirm 19 | Jurkat tox inactive | TbMetRS FP orth inactive
Cc1ccc2[nH]c3c(NCc4ccco4)ncnc3c2c1	Tb MetRS inh 45 | TbMetRS confirm 54 | Jurkat tox 28 | TbMetRS FP orth 26
O=C(NCC(O)c1ccc([N+](=O)[O-])cc1)Nc1ccccc1 (centres undefined)	Tb MetRS inh 27 | TbMetRS confirm 46 | Jurkat tox inactive | TbMetRS FP orth 21
CN1CCSc2ccc(C(=O)NCc3cccc(Br)c3)cc21	Tb MetRS inh 5.7 | TbMetRS confirm 11 | Jurkat tox inactive | TbMetRS FP orth inactive
CC(=O)NCC(=O)NC(C(=O)Nc1ccc2c(c1)OCCO2)c1ccc(C)cc1 (centres undefined)	none
COc1cc(CNCc2ccccn2)ccc1OCc1ccc(Cl)cc1Cl	Tb MetRS inh 9.9 | TbMetRS confirm 17 | Jurkat tox inactive | TbMetRS FP orth inactive
COc1ccc(-c2oc3c(c2C#CC(C)(C)O)C(OC)CCC3)cc1 (centres undefined)	none (no result: PREPL inh)
CC(C)N(CCNC(=O)COc1ccc2oc3c(c2c1)CCCC3)C(C)C	none
